{"data": "Results gathered from unrelated publications", "target": "Dual specificity tyrosine-phosphorylation-regulated kinase 1A (DYRK1A, Homo sapiens, UniProt Q13627)", "note": "Protocols differ between the studies behind these lines."}
{"Structure (SMILES)": "O=C(O)c1ccc2c(c1)nc(NCc1ccccc1)c1ncncc12", "test": "enzyme activity, inhibitor, radiometric", "conditions": "1 µM", "endpoint": "remaining activity", "value": "61%"}
{"Structure (SMILES)": "CC(C)[C@H](CO)Nc1nc(Nc2cccc(Cl)c2)c2ncn(C(C)C)c2n1", "test": "cell-free assay", "conditions": "0.5 µM", "endpoint": "remaining signal", "value": "65.4%"}
{"Structure (SMILES)": "CN(C)C1CCN(CC#Cc2nn(C3CCCC3)c3nc(NCc4ccccc4)ncc23)C1 (stereo not shown)", "test": "enzyme activity, inhibitor, FRET", "conditions": "1 µM", "endpoint": "inhibition", "value": "4%"}
{"Structure (SMILES)": "CNCc1ccccc1-c1csc([C@H](C)Nc2nc(C)nc3cc(OC)c(OC)cc23)c1", "test": "cell-free assay, competition with immobilised ligand", "conditions": "1 µM", "endpoint": "remaining binding", "value": "80%"}
{"Structure (SMILES)": "CCCS(=O)(=O)Nc1ccc(F)c(C(=O)c2c[nH]c3ncc(-c4ccc(Cl)cc4)cc23)c1F", "test": "enzyme activity, inhibitor", "conditions": "1 µM", "endpoint": "inhibition", "value": "< 10%"}
{"Structure (SMILES)": "N#Cc1cccc(Nc2nc3cc(C(=O)O)ccc3c3cnccc23)c1", "test": "enzyme activity, inhibitor, radiometric", "conditions": "1 µM", "endpoint": "remaining activity", "value": "-1%"}
{"Structure (SMILES)": "O=S(=O)(NC1CCC(c2cc(F)ccc2F)(S(=O)(=O)c2ccc(Cl)cc2)CC1)C(F)(F)F (stereo not shown)", "test": "cell-free assay, competition with immobilised ligand", "conditions": "1 µM", "endpoint": "remaining binding", "value": "78%"}
{"Structure (SMILES)": "COc1cc2ncnc(Nc3ccc(Oc4ccccc4)c(C)c3C)c2cc1OC", "test": "enzyme activity, inhibitor", "conditions": "1 µM", "endpoint": "inhibition", "value": "1%"}
{"Structure (SMILES)": "COc1ccc2c(O[C@@H]3C[C@H]4C(=O)N[C@]5(C(=O)O)CC5/C=C\\CCCCC[C@H](NC(=O)OC5CCCC5)C(=O)N4C3)cc(-c3csc(NC(=O)C(C)C)n3)nc2c1C (stereo partly shown)", "test": "cell-free assay, competition with immobilised ligand", "conditions": "1 µM", "endpoint": "remaining binding", "value": "79%"}
{"Structure (SMILES)": "Cn1c2c(Cl)c(Cl)ccc2c2cc[nH]c(=O)c21", "test": "thermal stability, DSF", "conditions": "10 µM", "endpoint": "ΔTm", "value": "2.6 °C"}
{"Structure (SMILES)": "O=C(O)c1ccc2c(c1)nc(Nc1ccc3ccccc3c1)c1ncncc12", "test": "enzyme activity, inhibitor, radiometric", "conditions": "1 µM", "endpoint": "remaining activity", "value": "-1%"}
{"Structure (SMILES)": "Cn1c2c(Cl)c(Cl)ccc2c2cn[nH]c(=O)c21", "test": "thermal stability, DSF", "conditions": "10 µM", "endpoint": "ΔTm", "value": "1.3 °C"}
{"Structure (SMILES)": "COc1cccc(CCNc2nc3cc(C(=O)O)ccc3c3cncnc23)c1", "test": "enzyme activity, inhibitor, radiometric", "conditions": "1 µM", "endpoint": "remaining activity", "value": "40%"}
{"Structure (SMILES)": "Nc1ncnc2occ(-c3ccc(NC(=O)Nc4cc(C(F)(F)F)ccc4F)cc3)c12", "test": "cell-free assay", "conditions": "20 µM", "endpoint": "remaining signal", "value": "58%"}
{"Structure (SMILES)": "Cn1c2c(c3ccc(Cl)c(Cl)c31)C(C#N)C1(CCN(C(=O)OC(C)(C)C)CC1)NC2=O (racemic)", "test": "thermal stability, DSF", "conditions": "10 µM", "endpoint": "ΔTm", "value": "-0.8 °C"}
{"Structure (SMILES)": "O=C1Nc2ccc(Cl)cc2C1=Cc1cc(Cl)c(O)c(Cl)c1", "test": "cell-free assay", "conditions": "0.5 µM", "endpoint": "remaining signal", "value": "95.6%"}
{"Structure (SMILES)": "O=C(O)c1ccc2c(c1)nc(NCCc1cccc(Cl)c1)c1ncncc12", "test": "enzyme activity, inhibitor, radiometric", "conditions": "1 µM", "endpoint": "remaining activity", "value": "44%"}
{"Structure (SMILES)": "CC1=C(C#N)[C@@H](c2ccc3[nH]nc(C)c3c2)C(C#N)=C(c2ccc(Cl)cc2)N1", "test": "cell-free assay, competition with immobilised ligand", "conditions": "1 µM", "endpoint": "remaining binding", "value": "100%"}
{"Structure (SMILES)": "O=C(O)c1ccc2c(c1)nc(NCc1ccccc1)c1ccncc12", "test": "enzyme activity, inhibitor, radiometric", "conditions": "1 µM", "endpoint": "remaining activity", "value": "49%"}
{"Structure (SMILES)": "COCCOc1nc(-c2ccc(Cl)nc2)nc2c1CN(C(=O)c1ncn3ccccc13)CC2", "test": "cell-free assay, competition with immobilised ligand", "conditions": "0.1 µM", "endpoint": "remaining binding", "value": "78%"}
{"Structure (SMILES)": "CS(=O)(=O)CCNCc1ccc(-c2ccc3ncnc(Nc4ccc(OCc5cccc(F)c5)c(Cl)c4)c3c2)o1", "test": "cell-free assay", "conditions": "0.5 µM", "endpoint": "remaining signal", "value": "101%"}
{"Structure (SMILES)": "Cn1cncc1C1=CN(c2ncnc3[nH]cnc23)CCS1", "test": "enzyme activity, inhibitor, radiometric", "conditions": "2 µM", "endpoint": "inhibition", "value": "95.4%"}
{"Structure (SMILES)": "CN1CCC2(CC1)NC(=O)c1c(c3ccc(Cl)c(Cl)c3n1C)C2C#N (racemic)", "test": "thermal stability, DSF", "conditions": "10 µM", "endpoint": "ΔTm", "value": "1 °C"}
{"Structure (SMILES)": "O=C(O)c1ccc2c(c1)nc(Nc1ccccc1)c1ncncc12", "test": "enzyme activity, inhibitor, radiometric", "conditions": "1 µM", "endpoint": "remaining activity", "value": "3%"}
{"Structure (SMILES)": "CO[C@@H](C)c1c(Nc2ccc([C@@H](N(C)C(=O)C3CCS(=O)(=O)CC3)C(F)(F)F)cc2)cnc2cc(Cl)nn12", "test": "cell-free assay, competition with immobilised ligand", "conditions": "1 µM", "endpoint": "remaining binding", "value": "92%"}
{"Structure (SMILES)": "Cc1ccc(NC(=O)c2ccc(C)c(C(F)(F)F)c2)cc1C#Cc1nn(C2CCC(O)CC2)c2ncnc(N)c12 (stereo not shown)", "test": "cell-free assay", "conditions": "10 µM", "endpoint": "remaining signal", "value": "95%"}
{"Structure (SMILES)": "O=C1NC(c2ccccn2)Sc2ccccc21 (stereo not shown)", "test": "cell-free assay, competition with immobilised ligand", "conditions": "1 µM", "endpoint": "remaining binding", "value": "100%"}
{"Structure (SMILES)": "O=C1NC(=O)c2cc(Nc3ccc(F)cc3)c(Nc3ccc(F)cc3)cc21", "test": "cell-free assay", "conditions": "0.5 µM", "endpoint": "remaining signal", "value": "95.6%"}
{"Structure (SMILES)": "CNc1cccc2cc(C(=O)Nc3ccc(C(=O)O)cc3)c(=O)[nH]c12", "test": "enzyme activity, inhibitor", "conditions": "10 µM", "endpoint": "inhibition", "value": "28%"}
{"Structure (SMILES)": "COc1cc(/C=C/C(=O)CC(=O)/C=C/c2ccc(O)c(OC)c2)ccc1O", "test": "enzyme activity, inhibitor", "conditions": "1 µM", "endpoint": "activity vs control", "value": "20%"}
{"Structure (SMILES)": "Cc1c(NC(=O)c2cc(C(N)=O)nc3cc(F)ccc23)c(C(F)(F)F)nn1Cc1ccc(C(C)(C)C)cc1", "test": "cell-free assay, competition with immobilised ligand", "conditions": "1 µM", "endpoint": "remaining binding", "value": "100%"}
